Data on 96 compounds can be found in ChEMBL document CHEMBL4513216, “Probing the Open Global Health Chemical Diversity Library for Multistage-Active Starting Points for Next-Generation Antimalarials” (ACS Infect Dis, 2020).

The data set is described as follows: Toxicity liver stage against HepG2, at 10uM. The format is cell-based. On the set-up: test concentration 10 uM, cell line HepG2-A16-CD81EGFP. The conditions noted are these: human, HepG2-A16-CD81EGFP cells; read-out: INHIBITION
The method, boiled down:
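Uninfected HepG2-A16-CD81EGFP cells, 3 × 10^3 per well, 1536-well, plated on prespotted compound at 10 μM final, parasite-free screening media added to match infected plates; puromycin 10 μM positive, DMSO 0.5% negative; run in parallel with 48 h PbLuc assay at 37 °C, 5% CO2; viability by CellTiter-Glo luminescence, normalized to controls.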

In the case of `CCC1(CC)CC(=O)N(CC(O)c2cccc(Br)c2)C1=O` (stereo unspecified), the cytotoxicity at 10 µM is 3.89%.

As for `N#Cc1ccccc1CNC(C(=O)N1CCOCC1)c1ccccc1` (stereo unspecified), the cytotoxicity at 10 µM stood at 11%.

Regarding `O=C(CC1CC1)N1CCC2(CC1)CN(Cc1cccnc1)C(=O)CO2`, the cytotoxicity at 10 µM was found to be 3.59%.

Turning to `CC(=O)Nc1ncc(S(=O)(=O)Nc2ccc3c(c2)OCCO3)s1`, the cytotoxicity at 10 µM stood at 2.93%.

With `CCc1csc(NC(=O)Nc2c(C)n[nH]c2C)n1`, the cytotoxicity at 10 µM was -3.41%.

On to `Cc1nc(CN(C)C2CCN(CCCc3ccccc3)C2)no1` (stereo unspecified), for which the cytotoxicity at 10 µM is -16.1%.

Turning to `Cc1csc(CN2C[C@@H]3CN(S(C)(=O)=O)CCO[C@@H]3C2)n1`, the cytotoxicity at 10 µM is -98.3%.

On to `COc1ncc(-c2ccc(NC(C)=O)cc2)c(OC)n1`, for which the cytotoxicity at 10 µM is -8.64%.

As to `O=C(CN1CCN(CC2CCOc3ccccc3C2)CC1)N1CCCC1` (stereo unspecified), the cytotoxicity at 10 µM is -4.02%.

Consider `COc1cc2nc(NCc3cc(C)on3)nc(N)c2cc1OC`, for which the cytotoxicity at 10 µM was -3.34%.

On to `Cc1noc(C)c1CSCc1csc(CS(C)(=O)=O)n1`, for which the cytotoxicity at 10 µM is -17%.

For the compound `COc1cccc(CC(C)NC(=O)c2ccc(CNC(C)=O)cc2)c1` (stereo unspecified), the cytotoxicity at 10 µM stood at 7.21%.

As to `NC(=O)c1ccnc(N2CCN(Cc3ccc(F)cc3Cl)CC2)c1`, the cytotoxicity at 10 µM stood at 40.8%.

Take `CCOC(=O)CNC(=O)N1CCOC(CCc2ccccc2)C1` (stereo unspecified): the cytotoxicity at 10 µM was -4.41%.

`COc1cc2nc(C)n(CC(=O)NCCCO)c(=O)c2cc1OC`: the cytotoxicity at 10 µM was -0.869%.

As for `c1cnc(-c2nc(CN3CCCC3Cn3cncn3)cs2)nc1` (stereo unspecified), the cytotoxicity at 10 µM is -9.77%.

For `Cn1nc(CNC(=O)CN2C(=O)CCC2=O)cc1C1CC1`, the cytotoxicity at 10 µM is 2.89%.

Turning to `COCC(=O)N1CCC(c2noc3nc(C)cc(C(F)(F)F)c23)CC1`, the cytotoxicity at 10 µM came to 2.78%.

Regarding `CC(=O)N1CCC(c2nc3ccc(-c4ccnn4C)cn3n2)CC1`, the cytotoxicity at 10 µM came to 6.84%.

As for `O=C(C1CC1)N1CCC(Nc2nc(O)cc(-c3ccsc3)n2)CC1`, the cytotoxicity at 10 µM amounted to 5.29%.

On to `CCC(C)(CNC(=O)c1ccon1)NC(=O)c1ccon1` (stereo unspecified), for which the cytotoxicity at 10 µM was -0.903%.

For `CC(C)(C#N)CCCS(=O)(=O)c1nccn1-c1cccc(F)c1`, the cytotoxicity at 10 µM was -1.12%.

For the compound `Cc1ccc(CNC(=O)c2cc(CN3CCC(O)CC3)on2)s1`, the cytotoxicity at 10 µM is -48.5%.

On to `O=S(=O)(C1CC1)N1CCO[C@@H]2CN(Cc3ccco3)C[C@@H]2C1`, for which the cytotoxicity at 10 µM was -140%.

On to `CCc1nc(CN2CCOC(CN(C)c3cccnn3)C2)cs1` (stereo unspecified), for which the cytotoxicity at 10 µM amounted to 5.35%.

Take `Cc1cc(C(=O)N2CCn3cnc(COCC4CC4)c3C2)no1`: the cytotoxicity at 10 µM was 1.85%.

As for `O=C(CCn1cnc2cc(F)c(F)cc21)N1CCN2CCCCC2C1` (stereo unspecified), the cytotoxicity at 10 µM is -12.3%.

With `Cc1ccc(S(=O)(=O)CCC(=O)NCc2nnc3n2CCC3)cc1`, the cytotoxicity at 10 µM came out at 3.55%.

Turning to `Cc1nc(-c2ccccc2)sc1CSCCS(C)(=O)=O`, the cytotoxicity at 10 µM amounted to 3.85%.

For `CCCN1CC[C@@H]2OC[C@H](C(=O)Nc3cccnc3)C[C@@H]2C1`, the cytotoxicity at 10 µM came out at 5.7%.

On to `Cc1ccc(C(=O)NC2CCN(Cc3nc(CC(C)C)no3)CC2)s1`, for which the cytotoxicity at 10 µM worked out at 7.61%.

In the case of `Cc1nc2c(c(=O)n1C)CN(C(=O)C1CCCN(C(=O)N(C)C)C1)C2` (stereo unspecified), the cytotoxicity at 10 µM is -5.18%.

As to `CC(C)n1cc(CN2CCCN(C(=O)c3cccnc3O)CC2)cn1`, the cytotoxicity at 10 µM amounted to 4.29%.

As for `Cc1nc(COCc2cnc3n2CCN(C)C3C)cs1` (stereo unspecified), the cytotoxicity at 10 µM came to 6.01%.

Turning to `CSCCCN1C[C@H](NC(=O)c2ccc(CO)cc2)[C@@H](C2CC2)C1`, the cytotoxicity at 10 µM is -11.1%.

Turning to `CC(=O)N1CCOC2(CCCN(C(=O)c3ccc(Cl)cc3)C2)C1` (stereo unspecified), the cytotoxicity at 10 µM is -66.6%.

In the case of `CCn1ccnc1CN1CCCN(C(=O)c2cc(C)nn2CC)CC1`, the cytotoxicity at 10 µM was -5.89%.

With `CC(C)(CN1CCC(Cc2cccc(C(=O)O)c2)C1)N1CCOCC1` (stereo unspecified), the cytotoxicity at 10 µM amounted to 3.98%.

As for `O=c1c2c[nH]c(N3CCOCC3)nc-2cn1C1CCS(=O)(=O)C1` (stereo unspecified), the cytotoxicity at 10 µM stood at 3.41%.

Turning to `CC(C)CN1CC(c2nc(CCc3ccccc3)n[nH]2)CC1=O` (stereo unspecified), the cytotoxicity at 10 µM came to 6.08%.

Take `Cc1nc(NC(=O)N(C)Cc2ccsc2)nn1C`: the cytotoxicity at 10 µM stood at 1.81%.

With `Cc1nnc(CN(C)CC(=O)NCCc2ccc(F)cc2)n1C`, the cytotoxicity at 10 µM came out at 2.25%.

For `CCN(CC)C(=O)CN(C)C(=O)c1cccn1CCc1ccccc1`, the cytotoxicity at 10 µM is 1.98%.

With `O=C1CCCN1CCCC(=O)N1CCCC(c2ccn[nH]2)C1` (stereo unspecified), the cytotoxicity at 10 µM was -22.8%.

With `CSc1ccc(NCC(=O)NCC(=O)N2CCCC2)cc1F`, the cytotoxicity at 10 µM is 2.63%.

Regarding `Cc1noc(C)c1CN1C[C@@H]2C[C@@H](C)O[C@@H]2C1`, the cytotoxicity at 10 µM was 4.06%.

For the compound `O=C(CCc1ccc(Br)cc1)NCc1nnc[nH]1`, the cytotoxicity at 10 µM is 0.163%.

Consider `CN1[C@@H](C(=O)NCC2CC2)C[C@@H]2CN(c3ncccn3)C[C@@H]21`, for which the cytotoxicity at 10 µM stood at 9.85%.

With `O=C(Cc1csc(-c2ccco2)n1)N1CCN(c2nccs2)CC1`, the cytotoxicity at 10 µM was -9.26%.

As to `O=C(NN1CCCc2ccccc21)c1c[nH]c(=O)[nH]1`, the cytotoxicity at 10 µM was determined as 8.73%.

Take `O=C(NCCN1CCOCC1)c1ccn(-c2ccccc2F)n1`: the cytotoxicity at 10 µM amounted to 7.44%.

For `CC(NCCn1cccn1)c1ccccc1F` (stereo unspecified), the cytotoxicity at 10 µM was -3.21%.

Take `Cc1nccn1CCN(C)C(=O)C1CCCN(C2CCOCC2)C1` (stereo unspecified): the cytotoxicity at 10 µM was 0.417%.

For the compound `CCc1ccc(OCC(O)CN2CCN(CCO)CC2)cc1` (stereo unspecified), the cytotoxicity at 10 µM is -11.9%.

`O=C(Cn1nc(-c2ccc(F)cc2)oc1=O)NCc1ccncc1`: the cytotoxicity at 10 µM was -9.21%.

As for `COc1cccc(-c2noc(C3CCN(CC(N)=O)C3)n2)c1` (stereo unspecified), the cytotoxicity at 10 µM is -11.3%.

In the case of `CCNc1ccnc(NC2CCN(S(C)(=O)=O)CC2)n1`, the cytotoxicity at 10 µM is -5.16%.

With `Cc1ccc(F)c(N2CCCC(NS(=O)(=O)CCCF)C2=O)c1` (stereo unspecified), the cytotoxicity at 10 µM is -3.14%.

For the compound `O=C(c1ccccn1)N1CCC2(CNS(=O)(=O)c3cnccc3O2)C1` (stereo unspecified), the cytotoxicity at 10 µM amounted to 14.5%.

As to `O=C(NCc1csc2ccccc12)NCC1(O)CCSC1` (stereo unspecified), the cytotoxicity at 10 µM turned out to be 3.19%.

As for `Cc1noc(NCc2cc(F)ccc2F)n1`, the cytotoxicity at 10 µM was -4.86%.

For `Cc1ccc(N2CCCc3sc(C(=O)NCc4cccnc4)nc32)nn1`, the cytotoxicity at 10 µM was -2.96%.

As for `OCCN1CCN(Cc2cc3c(cc2Br)OCCO3)CC1`, the cytotoxicity at 10 µM was 7.59%.

On to `Cc1nc(COC[C@H]2CC[C@H]3[C@H](CCN3C(N)=O)O2)cs1`, for which the cytotoxicity at 10 µM is -81.2%.

For the compound `CCN1CCN(C(=O)c2ccc3c(c2)OCC(=O)N3)[C@H]2CS(=O)(=O)C[C@H]21`, the cytotoxicity at 10 µM is -49.6%.

In the case of `CS(=O)(=O)N1CCO[C@H]2[C@@H](Oc3ncccc3F)CC[C@@H]21`, the cytotoxicity at 10 µM is -2.54%.

Consider `CC(=O)N1CCCC1c1ccnc(Nc2cncnc2)n1` (stereo unspecified), for which the cytotoxicity at 10 µM was -25.6%.

For the compound `Cc1cc(CN(C)C(=O)NCc2ccccn2)no1`, the cytotoxicity at 10 µM was found to be 1.62%.

Regarding `COCC1CN(c2ccc3c(Cl)ccnc3c2F)CCO1` (stereo unspecified), the cytotoxicity at 10 µM stood at 25%.

With `CCOC(=O)C1(NCC(=O)Nc2cc(C)ccc2OC)CCCC1`, the cytotoxicity at 10 µM came out at 6.9%.

Take `Cc1ccc(CN2CCC[C@]3(C(=O)O)CN(C)C[C@@H]3C2)s1`: the cytotoxicity at 10 µM was -106%.

Turning to `CCC(CO)N(Cc1ccsc1)Cc1c(C)nn(C)c1Cl` (stereo unspecified), the cytotoxicity at 10 µM stood at 17.8%.

Regarding `O=C(CN(C1=NCCCCC1)c1ccc(Cl)cc1)c1ccccc1`, the cytotoxicity at 10 µM amounted to 12.2%.

`CCN(CC1CCCO1)C(=O)Nc1cc(OC)c(OC)cc1C` (stereo unspecified): the cytotoxicity at 10 µM is -10.9%.

As to `O=C(Cc1cccnc1)N1CCC2(CC1)CCN(C1CCOCC1)CC2`, the cytotoxicity at 10 µM was -8.25%.

As for `COc1cccc(CC(=O)NCc2cnc(C)nc2C2CCCN2C)c1` (stereo unspecified), the cytotoxicity at 10 µM is -7.47%.

Regarding `CCn1cc(CNC2CCN(c3c(F)cccc3F)C2)cn1` (stereo unspecified), the cytotoxicity at 10 µM was -2.93%.

Turning to `Cc1ccc(CN2CCCn3nnc(COCC4CC4)c3C2)s1`, the cytotoxicity at 10 µM is -6.51%.

As for `Cc1occc1CNC(=O)C1(C)CCCN1C(=O)c1ccccc1` (stereo unspecified), the cytotoxicity at 10 µM is -9.34%.

In the case of `Cc1sc(Br)cc1S(=O)(=O)NCCCN`, the cytotoxicity at 10 µM turned out to be 0.973%.

As to `O=C1[C@@H]2CCN(Cc3ccoc3)C[C@@H]2OCCN1Cc1cccnc1`, the cytotoxicity at 10 µM was -0.671%.

Consider `CN(C)C(=O)CCC(=O)NCc1cccnc1-n1cnc2ccccc21`, for which the cytotoxicity at 10 µM was -3.97%.

For the compound `Cc1c(O)cccc1C(=O)N1CCCC2(C1)C(=O)N(C)c1ccccc12` (stereo unspecified), the cytotoxicity at 10 µM was found to be 4.34%.

Take `Cc1nc(CN2CCO[C@@H]3CN(Cc4nccs4)C[C@@H]3C2)cs1`: the cytotoxicity at 10 µM worked out at 4.8%.

For the compound `O=C1NCC(C(=O)Nc2ccc(=O)n(Cc3ccccc3Cl)c2)N1` (stereo unspecified), the cytotoxicity at 10 µM was -1.73%.

Consider `CC(=O)N1CCCN(C(C(=O)O)c2ccccc2OC(F)(F)F)CC1` (stereo unspecified), for which the cytotoxicity at 10 µM is 15.5%.

As for `O=C(CN1CCOC(CNc2cccnn2)C1)NCc1cccs1` (stereo unspecified), the cytotoxicity at 10 µM was -14%.

Take `CCN1CC2(CCC1=O)CCN(Cc1cccc(C#N)c1)CC2`: the cytotoxicity at 10 µM is -1.1%.

For the compound `O=C(C1CC1)N1Cc2[nH]nc(COCc3cccnc3)c2C1`, the cytotoxicity at 10 µM was 0.997%.

Take `CN(C)c1ncncc1NC(=O)Cc1c[nH]c2ccc(F)cc12`: the cytotoxicity at 10 µM is -9.74%.

As for `CN(CCc1ccccc1)c1cnn(Cc2ccccn2)c(=O)c1`, the cytotoxicity at 10 µM was -7.03%.

Consider `Cc1ccc(CNC(=O)N(C)Cc2ccc([S+](C)[O-])cc2)s1` (stereo unspecified), for which the cytotoxicity at 10 µM was found to be 6.75%.

`COCCOc1ccc(S(=O)(=O)Nc2cccc(O)c2F)cc1C`: the cytotoxicity at 10 µM was 27.7%.

As to `O=C1N(CC2CCC2)CCCC12CCN(S(=O)(=O)c1cccnc1)C2` (stereo unspecified), the cytotoxicity at 10 µM came out at 9.94%.

For the compound `Cc1nc(N2CCCN(c3ncccn3)CC2)c2cnn(C)c2n1`, the cytotoxicity at 10 µM is 0.977%.

For `CC(=O)N1CCC(N[C@@H]2CO[C@H](CNC(=O)C3CCCC3)[C@H]2O)CC1`, the cytotoxicity at 10 µM is -2.17%.
